Published values gathered from unrelated publications.
Compare with care: the assays were run in different laboratories.

Compound | target or system | test | system | conditions | quantity | result
COc1ccc2c3c1O[C@H]1C(=O)CC[C@@]4(O)[C@@H](C2)N(C)CC[C@]314 |  | thermal pain | rat | intraperitoneal | ED50 | 2.67 mg/kg
Cc1csc2c(=O)n(O)c(=O)[nH]c12 | Human betaherpesvirus 5 | viral replication, inhibitor |  | 10 µM, 7 days | inhibition | 33%
NNC(=O)c1ccncc1 | Mycobacterium tuberculosis | microbial growth |  |  | IC50 | 120 nM
Nc1ncnc2c([C@@H]3N[C@H](CO)[C@@H](O)[C@H]3O)c[nH]c12 | human respiratory syncytial virus | viral replication, inhibitor | MA104 | 88.8 µM | inhibition | 94.2%
CCCCCCC#Cc1cncc(-c2nnc(SCc3ccc(Cl)cc3)n2C)c1 | Mycobacterium tuberculosis | microbial growth |  |  | IC50 | 850 nM
CCOC(=O)C1=C(N)N(c2ccc(C(=O)OCC)cc2)C(O)=C(C#N)C12C(=O)Nc1ccccc12 (stereo not shown) | HepG2 | cell growth or viability, MTT |  | 3.125 µM, 24 h | viability | 74.5%
O=c1[nH]c2cc(-c3ccc(Cl)cc3)sc2c(=O)n1O | Human betaherpesvirus 5 | viral replication, inhibitor |  | 10 µM, 7 days | inhibition | 70%
CCCCCCC#Cc1cncc(-c2nnc(SCc3ccc(Cl)cc3)n2C2CC2)c1 | Mycobacterium tuberculosis | microbial growth | ERDMAN |  | IC90 | 7500 nM
Nc1nc(O)c2ncn(COC(CO)CO)c2n1 | Human betaherpesvirus 5 | viral replication, inhibitor | HFF |  | EC50 | 1600 nM
O=c1[nH]c2sc(-c3ccc(F)cc3)cc2c(=O)n1O | Human betaherpesvirus 5 | viral replication, inhibitor |  | 10 µM, 7 days | inhibition | -12%
CCCCCCC#Cc1cncc(-c2nnc(SCc3ccc([N+](=O)[O-])o3)n2C2CC2)c1 | Mycobacterium tuberculosis | microbial growth | ERDMAN |  | IC90 | 130 nM
CCN1CC2(CCN(CCc3cc(F)ccc3F)CC2)O[C@H](C)C1=O |  | thermal pain | rat | intraperitoneal | ED50 | 1.85 mg/kg
O=c1[nH]c2cc(-c3ccc(Cl)cc3)ccc2c(=O)n1O | Human betaherpesvirus 5 | viral replication, inhibitor |  | 10 µM, 7 days | inhibition | 102%
